Assay results published in ChEMBL document CHEMBL2010694, “Indolyl and dihydroindolyl N-glycinamides as potent and in vivo active NPY5 antagonists” (Bioorg Med Chem Lett, 2012).
≈ marks a conversion by molar mass, not a printed value. Calls of active or inactive are those of the source. The rule behind the calls is not given here.

How the values were obtained:
Rattus norvegicus = assay: Antiobesity activity in cPP-induced feeding in Sprague-Dawley rat model assessed as reduction in food intake at 0.1 to 10 mg/kg, po measured 1 hr post cpp challenge; format: functional, organism-based
Outline: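 Rats pretreated orally at 0.1, 1 or 10 mg/kg (vehicle 20% cyclodextrin) 1 h before intracerebroventricular infusion of Y5-selective peptide agonist cPP, 0.6 nmol in normal saline; food intake recorded, n = 7–14 per group.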

[1] = Clearance in Sprague-Dawley rat blood at 2 mg/kg, po and 1 mg/kg, iv after 24 hrs wash out period by HPLC analysis; format: ADME, organism-based; conditions: whole blood
Outline: (§1)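 Male Sprague-Dawley rats (200–250 g), jugular and carotid artery cannulated; compound dissolved in 20% beta cyclodextrin, pH adjusted with methane sulfonic acid. Serial blood sampled at 12 time points over 24 h post dose by automated sampler; plasma from centrifugation analysed by HPLC; PK parameters by non-compartmental analysis of plasma concentration–time profile.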

Cytochrome P450 3A4 = Cytochrome P450 3A4 (Homo sapiens, UniProt P08684); assay: Inhibition of CYP3A4; format: ADME
Cytochrome P450 3A4, sequence (P08684 whole entry): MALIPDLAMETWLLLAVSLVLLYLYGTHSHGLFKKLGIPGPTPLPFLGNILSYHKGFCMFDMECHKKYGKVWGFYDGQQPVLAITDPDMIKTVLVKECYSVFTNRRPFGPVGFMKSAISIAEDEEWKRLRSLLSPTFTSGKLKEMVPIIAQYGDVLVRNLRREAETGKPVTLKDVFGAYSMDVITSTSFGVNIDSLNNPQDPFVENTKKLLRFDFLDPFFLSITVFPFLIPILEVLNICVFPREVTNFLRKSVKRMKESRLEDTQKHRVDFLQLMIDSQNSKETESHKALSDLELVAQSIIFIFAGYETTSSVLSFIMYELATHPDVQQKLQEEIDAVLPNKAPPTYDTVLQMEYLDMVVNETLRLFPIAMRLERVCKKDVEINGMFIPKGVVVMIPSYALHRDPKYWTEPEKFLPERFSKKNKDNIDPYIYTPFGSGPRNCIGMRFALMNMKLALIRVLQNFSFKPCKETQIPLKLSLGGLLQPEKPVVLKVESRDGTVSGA

[2] = Solubility of the compound at pH 7.4; format: physicochemical; conditions: buffer
[3] = Plasma concentration in Sprague-Dawley rat at 10 mg/kg, po after 1 hr by LC-MS/MS analysis; format: ADME, organism-based; parameters: dose 10 mg/kg, route oral
Outline: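 Male Sprague-Dawley rats (300–350 g), femoral artery cannulated; single 10 mg/kg oral dose in an appropriate vehicle, N = 3. Blood taken predose, 1, 2 and 4 h; brains then collected and stored at -80 °C. Equal portions of plasma or homogenized brain from the three rats pooled per time point, protein precipitated, quantified by LC/MS/MS.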

[4] = Absolute oral bioavailability in Sprague-Dawley rat at 2 mg/kg after 24 hrs wash out period by HPLC analysis; format: ADME, organism-based; conditions: in vivo; outline: as §1
[5] = Half life in Sprague-Dawley rat plasma at 2 mg/kg, po and 1 mg/kg, iv after 24 hrs wash out period by HPLC analysis; format: ADME, organism-based; outline: as §1
Liver microsomes = assay: Intrinsic clearance in human liver microsomes at 1 uM by LC/MS analysis; format: ADME, Microsome
Outline: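 Compound incubated with human or rat liver microsomes; reaction quenched with acetonitrile, centrifuged, and remaining drug in supernatant measured by LC/MS to estimate T1/2, from which intrinsic clearance was derived.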

[6] = Plasma concentration in cPP-induced feeding Sprague-Dawley rat model at 1 mg/kg, po after 1 hr; format: ADME, organism-based; parameters: dose 1 mg/kg, route oral
Outline: (§2)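 Satellite animals from the cPP feeding study dosed orally at 0.1, 1 or 10 mg/kg; plasma (ng/mL) and brain (ng/g) levels measured 1 h after dosing.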

MDR [7] = assay: Efflux ratio of permeability from basolateral to apical side over apical to basolateral side in MDCK cells expressing MDR; format: ADME, cell-based, Canis lupus familiaris; conditions: dog, MDCK-MDR1
Outline: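 Bidirectional permeability measured across a Pgp-overexpressing mdr-MDCK cell monolayer, apical-to-basolateral and basolateral-to-apical. Apparent permeability (Papp, 10^-6 cm/s) was determined in each direction, and the efflux ratio was taken as Papp B–A over Papp A–B.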

Cytochrome P450 1A2 = target: T1, Cytochrome P450 1A2 (Homo sapiens, UniProt P05177); assay: Inhibition of CYP1A2; format: ADME
T1 sequence (P05177 whole entry): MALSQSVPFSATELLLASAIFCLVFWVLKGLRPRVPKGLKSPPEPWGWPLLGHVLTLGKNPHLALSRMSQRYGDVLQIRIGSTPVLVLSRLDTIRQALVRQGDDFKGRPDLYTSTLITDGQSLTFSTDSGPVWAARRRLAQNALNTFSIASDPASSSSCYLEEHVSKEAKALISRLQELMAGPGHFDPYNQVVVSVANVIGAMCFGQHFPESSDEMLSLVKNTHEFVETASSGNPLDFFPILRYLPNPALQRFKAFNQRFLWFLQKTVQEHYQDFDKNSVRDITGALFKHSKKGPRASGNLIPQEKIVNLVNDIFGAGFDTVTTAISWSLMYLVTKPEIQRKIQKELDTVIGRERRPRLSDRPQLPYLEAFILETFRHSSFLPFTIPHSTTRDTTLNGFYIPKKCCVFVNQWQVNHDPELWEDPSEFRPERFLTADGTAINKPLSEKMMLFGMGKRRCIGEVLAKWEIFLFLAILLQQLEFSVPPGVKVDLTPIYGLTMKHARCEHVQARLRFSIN

[8] = Tmax in Sprague-Dawley rat plasma at 2 mg/kg, po and 1 mg/kg, iv after 24 hrs wash out period by HPLC analysis; format: ADME, organism-based; outline: as §1
MDR [9] = assay: Apparent permeability from apical to basolateral side in MDCK cells expressing MDR; format: ADME, cell-based, Canis lupus familiaris; conditions: dog, MDCK-MDR1
Outline: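 Bidirectional permeability (A–B and B–A) across a Pgp-overexpressing mdr-MDCK cell monolayer; efflux ratio derived from the two Papp values, given in 10^-6 cm/s.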

[10] = Drug uptake in cPP-induced feeding Sprague-Dawley rat model brain at 1 mg/kg, po after 1 hr; format: ADME, organism-based; parameters: dose 1 mg/kg, route oral; conditions: read-out: Drug uptake; outline: as §2

clearance [1]: 23.3 mL/min/kg | IC50 (Cytochrome P450 3A4): 700 nM | solubility [2]: 154 µM (≈ 65.9 µg/mL) | concentration at 1 h [3]: 5.47 µM | bioavailability [4]: 100% | half-life [5]: 4.4 h | CLH (Liver microsomes): 3.6 L/min | concentration at 1 h [6]: 516 ng/mL | efflux ratio (MDR [7]): 26 | IC50 (Cytochrome P450 1A2): > 40000 nM | Tmax [8]: 0.8 h | Papp A→B (MDR [9]): 2.31 ×10⁻⁶ cm/s | concentration at 1 h [10]: 104 ng/g
SMILES: CC(C)S(=O)(=O)NC[C@H]1CC[C@H](NC(=O)CN2CCc3cc(Cl)ccc32)CC1
Activity (Rattus norvegicus): Active
